The first test has as its target T1, Serotonin 3 (5-HT3) receptor (Rattus norvegicus, UniProt P35563+Q9JJ16).
T1 sequence (P35563 whole entry): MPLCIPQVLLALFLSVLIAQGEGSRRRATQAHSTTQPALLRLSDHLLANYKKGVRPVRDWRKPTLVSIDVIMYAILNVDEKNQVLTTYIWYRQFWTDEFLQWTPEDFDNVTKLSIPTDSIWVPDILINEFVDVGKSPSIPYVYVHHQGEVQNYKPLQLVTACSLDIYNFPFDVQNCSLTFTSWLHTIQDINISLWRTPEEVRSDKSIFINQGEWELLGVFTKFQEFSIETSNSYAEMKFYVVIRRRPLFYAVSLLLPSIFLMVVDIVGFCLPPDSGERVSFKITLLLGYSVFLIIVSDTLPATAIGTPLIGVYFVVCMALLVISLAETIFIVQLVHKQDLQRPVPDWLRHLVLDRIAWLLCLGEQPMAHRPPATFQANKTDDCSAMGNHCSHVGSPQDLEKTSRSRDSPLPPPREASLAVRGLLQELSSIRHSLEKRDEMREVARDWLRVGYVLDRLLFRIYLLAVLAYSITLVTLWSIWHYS
T1 sequence (Q9JJ16 whole entry): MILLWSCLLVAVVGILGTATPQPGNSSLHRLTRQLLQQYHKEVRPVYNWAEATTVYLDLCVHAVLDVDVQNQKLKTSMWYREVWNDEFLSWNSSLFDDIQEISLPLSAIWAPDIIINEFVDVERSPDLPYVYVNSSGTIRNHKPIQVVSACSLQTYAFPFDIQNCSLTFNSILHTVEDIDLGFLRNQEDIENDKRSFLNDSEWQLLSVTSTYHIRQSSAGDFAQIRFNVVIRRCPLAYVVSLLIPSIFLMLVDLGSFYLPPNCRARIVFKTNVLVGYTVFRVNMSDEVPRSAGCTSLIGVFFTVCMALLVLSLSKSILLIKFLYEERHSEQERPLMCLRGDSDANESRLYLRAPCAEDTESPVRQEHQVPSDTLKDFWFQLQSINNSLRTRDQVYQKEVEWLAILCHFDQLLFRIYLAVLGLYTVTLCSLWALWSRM
The test can be described thus: Compound was evaluated for the displacement of [3H]Q-ICS-205-930 from 5-HT3 recognition sites in rat brain membranes. Format: cell membranes. Put shortly: (§1)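 Value reported as mean ± SEM where n ≥ 3 independent determinations; where no SEM is given, mean of two independent determinations, individual values typically within ±10% of the mean.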
On the technique in general: Loss of bound radioactivity is the signal in a displacement assay; it reports binding, not function.
The term IC50 denotes the point on the concentration scale where inhibition reaches its midpoint. A lower IC50 goes with higher potency. In turn, `CN1[C@@H]2CC[C@H]1C[C@@H](OC(=O)c1c[nH]c3ccccc13)C2` [TROPISETRON] showed a half-maximal inhibitory concentration (IC50) of 0.00126 µM.
Still for that read-out and setting: to `Cn1c([Si](C)(C)C)c(C2=NCC3(CN4CCC3CC4)O2)c2ccccc21` (stereo not given) belongs 0.155 µM.

The target in the next test is T1, Serotonin 3 (5-HT3) receptor. Put plainly: Displacement of [3H]Q-ICS-205-930 from 5-hydroxytryptamine 3 receptor recognition sites in rat brain membranes. Format: cell membranes. In outline:
as §1
`c1ccc2c(C3=NCC4(CN5CCC4CC5)O3)[nH]nc2c1` (stereo not given) gave a half-inhibitory concentration (IC50) of 0.0263 µM.
On the same count and under the same terms, to `Cn1cc(C2=NC[C@@]3(CN4CCC3CC4)O2)c2ccccc21` belongs 0.00257 µM; to `c1ccc2c(C3=NCC4(CN5CCC4CC5)O3)csc2c1` (stereo not given), 0.0269 µM; to `Cc1cccc2c(C3=NCC4(CN5CCC4CC5)O3)cn(C)c12` (stereo not given), 0.00891 µM.
The same measure, in the same setting: for `CN1C2CCC1CC1(CN=C(c3cn(C)c4ccccc34)O1)C2` (stereo in doubt; 22b) the value was 0.00457 µM.
Same read-out and setting: for `Cn1cc(C2=NCC3(CN4CCC3CC4)O2)c2ccccc21` (stereo not given) the value was 0.00316 µM; for `Cn1cc(C2=NC[C@@]3(C[N@@]4CC[C@@H]3C4)O2)c2ccccc21`, 0.00347 µM.
Consider `c1ccc2c(c1)c(C1=NCC3(CN4CCC3CC4)O1)cn2CC1CC1` (stereo not given), for which the concentration for half-maximal inhibition (IC50) was 0.0132 µM.
In turn, `C#CCn1cc(C2=NCC3(CN4CCC3CC4)O2)c2ccccc21` (stereo not given) gave a half-maximal inhibitory concentration (IC50) of 0.00617 µM.
Still for that read-out and setting: for `CC(=O)c1c(C2=NCC3(CN4CCC3CC4)O2)c2ccccc2n1C` (stereo not given) the value was 0.00646 µM.
Still for that read-out and setting: to `Cn1cc(C2=NCC3(CC4CCC(C3)[N+]4(C)C)O2)c2ccccc21` (stereo in doubt; 22e) belongs 0.00331 µM; to `Cn1cc(C2=NCC3(CN4CCC3CC4)O2)c2cc(N)ccc21` (stereo not given), 0.575 µM.
Still for that read-out and setting: to `Cn1cc(C2=NCC3(C[N+]4(C)CCC3CC4)O2)c2ccccc21` (single isomer, unassigned; 22n) belongs 0.0427 µM.
With `Cn1cc(C2=NCC3(CN4CCC3CC4)O2)c2cc(O)ccc21` (stereo not given), the concentration for half-maximal inhibition (IC50) is 0.195 µM.
On the same count and under the same terms, to `Cn1cc(C2=NCC3(C[N+]4([O-])CCC3CC4)O2)c2ccccc21` (stereo not given) belongs 2.63 µM; to `Cn1cc(C2=NCC3(CC4CCC(C3)N4Cc3ccccc3)O2)c2ccccc21` (stereo not given), 0.174 µM.
`Cn1cc(C2=NC[C@]3(C[N@@]4CC[C@@H]3C4)O2)c2ccccc21` had an IC50 of 0.00309 µM.
The same measure, in the same setting: for `Cn1cc(C2=NCC3(CC4CCC(C3)[N+]4(C)C)O2)c2ccccc21` (stereo in doubt; 22c) the value was 0.00501 µM; for `c1ccc2c(C3=NCC4(CN5CCC4CC5)O3)c[nH]c2c1` (stereo not given), 0.00479 µM; for `Cn1cc(C2=NCC3(CC4CCC(C3)N4)O2)c2ccccc21` (stereo not given), 0.0112 µM.
With `Cn1cc(C2=NC[C@]3(CN4CCC3CC4)O2)c2ccccc21`, the IC50 is 0.00288 µM.
Still for that read-out and setting: to `Cn1cc(C2=NCC3(CN4CCC3CC4)O2)c2cc([N+](=O)[O-])ccc21` (stereo not given) belongs 0.229 µM; to `CCn1cc(C2=NCC3(CN4CCC3CC4)O2)c2ccccc21` (stereo not given), 0.0135 µM.
On the same count and under the same terms, for `Cn1cc(C2=NCC3(CN4CCC3CC4)O2)c2cc(F)ccc21` (stereo not given) the value was 0.0148 µM; for `Cn1c(I)c(C2=NCC3(CN4CCC3CC4)O2)c2ccccc21` (stereo not given), 0.0269 µM.
In turn, `CN1C2CCC1CC1(CN=C(c3cn(C)c4ccccc34)O1)C2` (stereo in doubt; 22d) gave an IC50 of 0.00631 µM.
Still for that read-out and setting: for `COc1cccc(C2=NCC3(CN4CCC3CC4)O2)c1` (stereo not given) the value was 0.407 µM; for `C=CCn1cc(C2=NCC3(CN4CCC3CC4)O2)c2ccccc21` (stereo not given), 0.00794 µM; for `Cn1cc(C2=NCC3(C[N+]4(C)CCC3CC4)O2)c2ccccc21` (single isomer, unassigned; 22o), 0.0102 µM.
Same read-out and setting: for `COc1ccc2c(c1)c(C1=NCC3(CN4CCC3CC4)O1)cn2C` (stereo not given) the value was 0.263 µM; for `CN1CCC2(CC1)CN=C(c1cn(C)c3ccccc13)O2`, 0.158 µM.
The same measure, in the same setting: for `Cc1ccc2c(c1)c(C1=NCC3(CN4CCC3CC4)O1)cn2C` (stereo not given) the value was 0.132 µM.
`Cn1cc(C2=NCC3(CCN4CCCC3C4)O2)c2ccccc21` (stereo not given) had an IC50 of 0.00112 µM.

The values above are taken from ChEMBL document CHEMBL1126265, “Novel 5-HT3 antagonists: indol-3-ylspiro(azabicycloalkane-3,5'(4'H)-oxazoles)” (J Med Chem, 1992).
